The list is not random: actives were taken first. Their share in the collection is about 3.5%.
RGS4 pot: RGS4 potentiation or activation. hit rate 0.92% among 310,000. B-score at 10 µM. HEK293 M3R/inducible RGS4, carbachol calcium flux Fluo4; active compounds read low. AID 463111;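 active means B-score of the integrated calcium signal more than 4 SD below the library mean, with starting fluorescence not abnormally high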;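 further: negative B-score means reduced calcium response which marks RGS4 activation or potentiation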
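Test system: HEK293 cells with stable M3R and inducible RGS4; also added: carbachol at ECmax as muscarinic agonist stimulus; schedule: dye loading 30 min 37 °C, buffer rest 30 min RT; technique: kinetic calcium fluorescence imaging with Fluo4-AM dye, 2 µM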
MrgX1 antagonist: blocks BAM8-22 activation of human MrgX1 receptor; B-score at 10 µM; hit rate 1.3% among 310,000; MRGX1-HEK293 calcium flux, Fluo-4, BAM8-22 antagonism; active compounds read low; Q96LB2;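 active means calcium-response B-score plate-corrected more than 3 library SD below zero, starting fluorescence within 5 deviations, no agonist response on first addition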;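 further: peak minus trough fluorescence over baseline after final BAM8-22 challenge near maximal dose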
Target sequence (Q96LB2 whole entry, looked up): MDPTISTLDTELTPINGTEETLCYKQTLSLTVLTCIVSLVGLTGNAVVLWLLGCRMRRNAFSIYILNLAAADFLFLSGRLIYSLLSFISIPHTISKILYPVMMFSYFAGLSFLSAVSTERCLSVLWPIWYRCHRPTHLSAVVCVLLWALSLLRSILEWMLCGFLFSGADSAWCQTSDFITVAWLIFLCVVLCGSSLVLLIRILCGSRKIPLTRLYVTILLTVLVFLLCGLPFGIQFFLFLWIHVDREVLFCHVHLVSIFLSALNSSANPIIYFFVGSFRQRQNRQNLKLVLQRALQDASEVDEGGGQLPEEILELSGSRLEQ
MrgX1 ag: human MrgX1 receptor agonism, primary screen; Q96LB2; MrgX1-HEK293 cells, Fluo-4 calcium fluorescence, agonist mode; active compounds read high; B-score at 10 µM; hit rate 0.44% among 310,000;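 active means calcium response B-score plate-corrected fluorescence ratio at least 3 library SD, with starting fluorescence B-score inside 5 SD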
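Material: MrgX1-expressing HEK293 cells / Dosing: compound as first of three additions / Incubation: overnight seeding, then 1 h dark dye loading / Signal: Fluo-4 NW calcium fluorescence / Evaluation: B-scored fluorescence response ratio / Benchmarks: positive and negative control wells on each plate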
RGS4 block: inhibitors of human RGS4 | P49798 | HEK293 M3R/RGS4 inducible, Fluo-4 calcium flux; active compounds read high; triggered by carbachol at its EC20 | B-score at 10 µM | hit rate 0.45% among 310,000;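 active means B-score, a plate-corrected calcium signal, over three deviations above library mean, with baseline fluorescence within five deviations of library mean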;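 further: RGS4 expression induced by doxycycline in cells with stable M3 receptor; B-score is computed from the integrated fluorescence ratio over baseline after carbachol; higher B-score means a larger calcium signal and so more RGS4 inhibition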
Target sequence (P49798 whole entry, looked up): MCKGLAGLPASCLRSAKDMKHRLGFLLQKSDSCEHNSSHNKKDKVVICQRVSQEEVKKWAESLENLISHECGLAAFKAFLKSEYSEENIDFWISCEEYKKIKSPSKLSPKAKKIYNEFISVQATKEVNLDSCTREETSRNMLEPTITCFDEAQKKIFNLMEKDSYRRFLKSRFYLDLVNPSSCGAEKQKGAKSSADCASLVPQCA
MrgX1 PAM: allosterically activates human MrgX1 receptor signaling; MrgX1-HEK293, Fluo-4 calcium flux, FDSS; active compounds read high; B-score at 10 µM; hit rate 0.63% among 310,000;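 active means plate-corrected calcium response at least 3 library SD above typical, normal starting fluorescence, not activating the receptor alone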;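 further: compound read alongside a low EC10 to EC30 dose of BAM8-22 agonist; peak minus trough fluorescence over baseline measured at the second addition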
MrgX1 allo conf: reconfirmed allosteric activator of human MrgX1 receptor. hit rate 13% among 1,200. shares compounds with MrgX1 PAM. MrgX1-HEK293, Fluo-4 calcium fluorescence, FDSS. activation (ratio percentage), % at 10 µM;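 active means ratio at least 3 SD above the weak peptide control, stable starting fluorescence, no direct agonism earlier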;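 further: compound followed by low BAM8-22 agonist challenge near EC20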
HEK293 Ca flux: activity in parental HEK293 cells lacking MrgX1; fluorescence ratio F(max-min)/F0 at 10 µM; Fluo-4 calcium fluorescence, FDSS; hit rate 2% among 4,000; AID 624111; shares compounds with MrgX1 antagonist;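 active means duplicate-averaged calcium fluorescence ratio at least three times the standard deviation of buffer wells, a nonspecific response in parental cells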
HEK293 Ca counter: counter-screen for MrgX1 allosteric activators: effect in parental HEK293 cells. shares compounds with MrgX1 antagonist. parental HEK293 calcium flux, Fluo-4 fluorescence ratio; active compounds read high. fluorescence ratio F(max-min)/F0 at 10 µM. hit rate 0.4% among 4,000;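 active means calcium fluorescence ratio, averaged over duplicates, at least 3 SD of the buffer-well ratio, meaning a nonspecific response in receptor-free cells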;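 further: untransfected parental HEK293 lacking MrgX1 used as counterscreen for MrgX1 allosteric activators; fluorescence change taken during the second addition on a kinetic imager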
HEK293 Ca cntr2: MrgX1 activator counter-screen hit in parental HEK293 cells; shares compounds with MrgX1 antagonist; Fluo-4 calcium fluorescence (FDSS); active compounds read high; fluorescence ratio F(max-min)/F0 at 10 µM; hit rate 8.7% among 4,000;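 active means calcium fluorescence ratio at least three times the spread of buffer wells, meaning a non-specific response in parental cells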
Active calls of the source: *; i = inactive; nt = no result shown.

SMILES	RGS4 pot	MrgX1 antagonist	MrgX1 ag	RGS4 block	MrgX1 PAM	MrgX1 allo conf	HEK293 Ca flux	HEK293 Ca counter	HEK293 Ca cntr2
Cc1cc(C)c(NC(=O)CNC(=O)COC(=O)C2CCN(c3ccc(C(F)(F)F)cn3)CC2)c(C)c1	i	i	i	i	7*	i	i	i	i
Cc1cc(=O)[nH]c(SCC(=O)NCC2CCCCC2)c1C#N	i	i	i	i	i	nt	nt	nt	nt
O=C(c1cccs1)N1CCC(c2ccccc2)C1 (stereo not given)	i	i	i	i	i	nt	nt	nt	nt
CC(=O)Cc1nsc(NC(=O)c2ccc(-c3ccccc3Cl)o2)n1	i	i	i	i	26*	i	i	i	i
Cn1c(=O)c2c(-c3ccc(OC(F)F)cc3)cc(-c3ccccc3)nc2n(C)c1=O	i	i	i	i	i	nt	nt	nt	nt
C=CCN(CC=C)S(=O)(=O)c1ccc2nc(NC(=O)C(C)C)sc2c1	nt	i	i	nt	21*	i	i	i	i
Cc1ccc2nc(Br)c3c(c2c1)OC(CBr)C3 (stereo not given)	i	i	i	i	i	nt	nt	nt	nt
COc1ccc(C(=O)OCn2nnc3ccccc3c2=O)cc1[N+](=O)[O-]	i	i	i	i	i	nt	nt	nt	nt
O=C1CCC(C(=O)O)N1 (stereo not given)	i	i	i	i	i	nt	nt	nt	nt
COc1ccc(C(=O)NC2CC2)cc1OC1CCN(Cc2ccccc2F)CC1	i	i	i	i	i	nt	nt	nt	nt
COC(=O)c1cc(NC(=O)C2CC(=O)NC(=NCc3ccc(OC)cc3)S2)cc(C(=O)OC)c1 (stereo not given)	i	i	i	i	i	nt	nt	nt	nt
CC(Oc1ccc2c(c1)oc(=O)c1ccccc12)C(=O)NCCN1CCOCC1 (stereo not given)	i	i	i	i	i	nt	nt	nt	nt
O=C(c1ccc(C23CC4CC(CC(C4)C2)C3)o1)N1CCOCC1	i	i	i	i	11*	i	i	i	i
O=C(Nc1ccccc1F)Nc1ccccc1F	i	i	i	i	7.2*	i	i	i	i
COc1ccc(N2C(=O)C3CCCN3C2=O)cc1 (stereo not given)	i	i	i	i	10*	i	i	i	i
COc1ccc(NC(=O)CC23CC4CC(CC(Br)(C4)C2)C3)c(OC)c1	i	i	i	i	i	nt	nt	nt	nt
COc1ccc(Cl)cc1/C=C1/C(=O)ON=C1C	i	i	i	i	i	nt	nt	nt	nt
Cc1ccc(S(=O)(=O)N2[C@@H](c3ccc(Cl)cc3)C(C(=O)O)=CC[C@H]2c2cccc(C)c2)cc1	nt	i	i	nt	i	nt	nt	nt	nt
C=CCN1C(=O)C2(/C(=C(\O)c3ccc4c(c3)OCCO4)C(=O)C(=O)N2CCCOC)c2ccccc21 (stereo not given)	i	i	i	i	i	nt	nt	nt	nt
O=C1CC(c2ccco2)CC(O)=C1C=Nc1cc(Cl)ccc1O (stereo not given)	i	i	i	i	10*	41%*	i	i	i
COc1ccc(-c2nnc(NC(=O)c3cc(C)on3)s2)cc1	i	i	i	i	8.2*	i	i	i	i
O=C(C(NS(=O)(=O)c1cccs1)c1ccccc1)N1CCN(c2ccccc2)CC1 (stereo not given)	i	i	i	i	21*	i	i	i	i
c1ccc(-c2noc(-c3cccc4ccccc34)n2)nc1	i	i	i	i	8.4*	i	0.53*	i	i
Cc1ccc(N(CC2CO2)S(=O)(=O)c2ccc(C)cc2)cc1 (stereo not given)	i	i	i	i	i	nt	nt	nt	nt
COc1ccc(NC(=O)CN(C)C(=O)c2cc(-c3ccncc3)nc3ccccc23)cc1	i	i	i	i	i	nt	nt	nt	nt
SMILES	RGS4 pot	MrgX1 antagonist	MrgX1 ag	RGS4 block	MrgX1 PAM	MrgX1 allo conf	HEK293 Ca flux	HEK293 Ca counter	HEK293 Ca cntr2
Cc1ccc([C@@H]2CC=C(C(=O)O)[C@H](c3ccc(F)cc3)N2S(=O)(=O)c2ccc(C)cc2)cc1	nt	i	i	nt	i	nt	nt	nt	nt
CCOC(=O)/C(=N\O)C1=NC(C)(C)Cc2ccccc21	i	i	i	i	i	nt	nt	nt	nt
CC12CCC(=O)N1C(C(=O)Nc1nc(-c3ccc(F)c(F)c3)cs1)CS2 (stereo not given)	i	i	i	i	i	nt	nt	nt	nt
CC(C)C(=O)N1CCN(c2ccccc2NC(=O)COc2ccccc2)CC1	i	i	i	i	i	nt	nt	nt	nt
CN(C)S(=O)(=O)c1cccc(NC(=O)c2c[nH]c3ccccc23)c1	i	i	i	i	9.9*	i	i	i	i
Cc1cc(C)n(C(=O)CNc2ccc(C)c(C)c2)n1	i	i	i	i	8.6*	i	i	i	i
N=C1/C(=C/c2ccc(OCc3ccccc3F)cc2)C(=O)N=C2SC(CC(=O)N3CCOCC3)=NN12	i	i	i	i	35*	21%*	i	i	i
O=C(Nc1ccc(Br)cc1)C1OCCc2ccccc21 (stereo not given)	i	i	i	i	11*	i	i	i	i
Cc1cc(C)c(C#N)c(Sc2ccc(N)cc2)n1	i	i	i	i	12*	i	i	i	i
COc1ccc(NC(C)(C)c2nnnn2-c2c(C)cccc2C)cc1	i	i	i	i	6.6*	i	i	i	i
COc1ccc(C2=CC(c3c(C)nn(-c4ccccc4)c3Cl)n3nnnc3N2)cc1OC (stereo not given)	nt	i	i	nt	7*	i	i	i	i
Cc1ccc(CNC(=O)C(=O)NCC2OCCCN2S(=O)(=O)c2ccc(F)cc2)cc1 (stereo not given)	i	i	i	i	i	nt	nt	nt	nt
Cn1c(=O)[nH]c(=O)c2c1nc(N1CCNCC1)n2Cc1ccccc1Cl	i	i	i	i	10*	i	i	i	i
O=C(NC12CC3CC(CC(C3)C1)C2)c1cc(F)c(F)c(F)c1F	i	i	i	i	6.6*	i	i	i	i
CC(C)c1ccccc1-n1c(-c2cccnc2)n[nH]c1=S	i	i	i	i	i	nt	nt	nt	nt
Cc1nc(S/C(=C/c2ccc(-c3ccc(C(=O)O)cc3)o2)C(=O)O)n[nH]1	i	i	i	i	i	nt	nt	nt	nt
CC(=O)N(c1ccccc1C)S(=O)(=O)c1ccc(Cl)cc1	i	i	i	i	8.7*	i	i	i	i
